Measured values reported in ChEMBL document CHEMBL4385592, “4-Imidazo[2,1-b]thiazole-1,4-DHPs and neuroprotection: preliminary study in hits searching” (Eur J Med Chem, 2019).
pEC50: −log10 of the molar value.

What was measured:
[1] = target: T1, Voltage-gated L-type calcium channel (Homo sapiens, UniProt Q13936+Q13698+Q01668+O60840); experiment: (§1) Inhibition of voltage-dependent L-type calcium channel in human U373MG cells assessed as protection against oxygen glucose deprivation/reperfusion-induced injury by measuring recovery of cell viability at 1 uM administered at onset of reperfusion period measured after 16 hrs by alamar blue assay relative to control; type: cell-based
How it was run: (§2)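 U-373 MG astrocytoma cells seeded at 30000 cells/ml and grown 24 or 48 h (37 °C/5% CO2). OGD: 24 h at 37 °C in glucose-free DMEM pre-bubbled with 95% N2/5% CO2, in a sealed nitrogen-flushed chamber. Then 16 h reperfusion in normal medium; compounds added at reperfusion, diluted from DMSO stock (DMSO ≤0.1%). Viability by alamarBlue, 4 h at 37 °C, fluorescence ex 530–560/em 590 nm. Expressed as % recovery from injury, mean ± S.E. of ≥3 experiments in sixuplicate.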

[2] = target: T1, Voltage-gated L-type calcium channel; experiment: as §1, with “at 20” for “at 1”; type: cell-based; how it was run: as §2
[3] = target: T1, Voltage-gated L-type calcium channel; experiment: Inhibition of voltage-dependent L-type calcium channel in human SH-SY5Y cells assessed as protection against glutamate-induced excitotoxicity by measuring recovery of cell viability at 1 uM measured after 24 hrs by alamar blue-based fluorescence method relative to control
[4] = target: T1, Voltage-gated L-type calcium channel; experiment: Inhibition of voltage-dependent L-type calcium channel in human SH-SY5Y cells assessed as protection against glutamate-induced excitotoxicity by measuring recovery of cell viability at 20 uM measured after 24 hrs by alamar blue-based fluorescence method relative to control
[5] = target: T2, Voltage-gated L-type calcium channel (Rattus norvegicus, UniProt P22002+Q02485+P27732); experiment: as §1, with “Wistar rat brain slices” for “human U373MG cells”, “LDH release” for “cell viability”, “20” for “1”, “90 mins” for “16 hrs”, “spectrophotometric” for “alamar blue”; design: scale not given: the % may be the effect or the level left; details: 1.5 h
[6] = target: T2, Voltage-gated L-type calcium channel; experiment: as §1, with “Wistar rat brain slices” for “human U373MG cells”, “edema formation” for “cell viability”, “20” for “1”, “90 mins” for “16 hrs by alamar blue assay”; design: scale not given: the % may be the effect or the level left; details: 1.5 h
Right cardiac atrium [7] = experiment: Negative chronotropic activity in guinea pig spontaneously beating right atrium assessed as decrease in atrial rate; type: tissue-based; details: Cavia porcellus
Left cardiac atrium [8] = experiment: Negative inotropic activity in guinea pig left atrium assessed as decrease in developed tension at 10^-6 M relative to control; type: ADME, tissue-based, Cavia porcellus; design: scale not given: the % may be the effect or the level left; details: 1 µM
Right cardiac atrium [9] = experiment: Negative chronotropic activity in guinea pig spontaneously beating right atrium assessed as decrease in atrial rate at 5 x 10^-5 M relative to control; type: tissue-based, Cavia porcellus; design: scale not given: the % may be the effect or the level left; details: 50 µM
Aorta [10] = experiment: Inhibition of calcium-induced contraction in K+-depolarized guinea pig aortic strips at 10^-4 M relative to control; type: tissue-based; details: Cavia porcellus
[11] = Selectivity ratio of EC50 for negative chronotropic activity in guinea pig spontaneously beating right atrium to EC50 for negative inotropic activity in guinea pig left atrium; type: ADME, tissue-based, Cavia porcellus
Left cardiac atrium [12] = experiment: Negative inotropic activity in guinea pig left atrium assessed as decrease in developed tension at 5 x 10^-6 M relative to control; type: ADME, tissue-based, Cavia porcellus; design: scale not given: the % may be the effect or the level left; details: 5 µM
Left cardiac atrium [13] = experiment: Negative inotropic activity in guinea pig left atrium assessed as decrease in developed tension at 0.001 to 100 uM relative to control; type: ADME, tissue-based; details: Cavia porcellus
Right cardiac atrium [14] = experiment: Negative chronotropic activity in guinea pig spontaneously beating right atrium assessed as decrease in atrial rate at 10^-5 M relative to control; type: ADME, tissue-based, Cavia porcellus; design: scale not given: the % may be the effect or the level left; details: 10 µM
Left cardiac atrium [15] = experiment: Negative inotropic activity in guinea pig left atrium assessed as decrease in developed tension at 10^-4 M relative to control; type: ADME, tissue-based, Cavia porcellus; design: scale not given: the % may be the effect or the level left; details: 100 µM
Aorta [16] = experiment: Inhibition of calcium-induced contraction in K+-depolarized guinea pig aortic strips at 5 x 10^-5 M relative to control; type: tissue-based; details: Cavia porcellus
Left cardiac atrium [17] = experiment: Negative inotropic activity in guinea pig left atrium assessed as decrease in developed tension at 5 x 10^-5 M relative to control; type: ADME, tissue-based, Cavia porcellus; design: scale not given: the % may be the effect or the level left; details: 50 µM
Left cardiac atrium [18] = experiment: Negative inotropic activity in guinea pig left atrium assessed as decrease in developed tension at 10^-5 M relative to control; design: scale not given: the % may be the effect or the level left; details: 10 µM
Left cardiac atrium [19] = experiment: Negative inotropic activity in guinea pig left atrium assessed as decrease in developed tension at 5 x 10^-7 M relative to control; type: ADME, tissue-based, Cavia porcellus; design: scale not given: the % may be the effect or the level left; details: 0.5 µM
Right cardiac atrium [20] = experiment: Negative inotropic activity in guinea pig right atrium assessed as decrease in developed tension at 10^-5 M relative to control; type: ADME, tissue-based, Cavia porcellus; design: scale not given: the % may be the effect or the level left; details: 10 µM
[21] = tested on: Left cardiac atrium (Cavia porcellus); experiment: Negative inotropic activity in guinea pig left atrium assessed as decrease in developed tension

Structure (SMILES)	pEC50 (Right cardiac atrium [7])	pEC50 (Left cardiac atrium [13])	Activity (Right cardiac atrium [14])	Activity [1]	Activity [2]	Activity [3]	Activity [4]	Activity [5]	Activity [6]	inhibition at 100 µM (Aorta [10])	also measured
COC(=O)C1=C(C)NC(C)=C(C(=O)OC)C1c1c(-c2ccc(C(F)(F)F)cc2)nc2sccn12	–	–	–	< 5%	< 5%	17.5%	36.6%	–	–	–	–
COC(=O)C1=C(C)NC(C)=C(C(=O)OC)C1c1c(-c2ccc(OC(F)(F)F)cc2)nc2sccn12	–	–	–	52.3%	54.2%	37.4%	37.7%	93.8%	93.8%	–	–
CCOC(=O)C1=C(C)NC(C)=C(C(=O)OCC)C1c1c(-c2cc(OC)ccc2OC)nc2sccn12	–	–	–	36.6%	65.7%	42.8%	67.4%	87%	75.8%	–	–
COC(=O)C1=C(C)NC(C)=C(C(=O)OC)C1c1c(-c2ccccc2OC)nc2sccn12	–	–	–	< 5%	< 5%	< 5%	< 5%	–	–	–	–
COC(=O)C1=C(C)NC(C)=C(C(=O)OC)C1c1c(-c2cc(OC)c([N+](=O)[O-])cc2OC)nc2sccn12	–	–	–	< 5%	< 5%	31.5%	46.3%	–	–	–	–
COC(=O)C1=C(C)NC(C)=C(C(=O)OC)C1c1c(-c2cc(OC)ccc2OC)nc2sc(Cl)cn12	–	–	–	78.8%	99.6%	42%	108.4%	81.3%	91.8%	–	–
COC(=O)C1=C(C)NC(C)=C(C(=O)OC)C1c1c(C(F)(F)F)nc2sccn12	–	–	–	73%	86.7%	44.1%	84.5%	79.2%	105.4%	–	–
COC(=O)C1=C(C)NC(C)=C(C(=O)OC)C1c1c(C(F)(F)F)nc2sc(C)cn12	–	–	–	< 5%	< 5%	35.4%	44.1%	100.3%	63.7%	–	–
COC(=O)C1=C(C)NC(C)=C(C(=O)OC)C1c1c(-c2cccc(OC)c2)nc2sccn12	–	–	–	< 5%	< 5%	< 5%	< 5%	–	–	–	–
COC(=O)C1=C(C)NC(C)=C(C(=O)OC)C1c1c(-c2ccccc2)nc2scc(C)n12	–	–	–	< 5%	< 5%	85.1%	130%	100.65%	82.5%	–	–
COC(=O)C1=C(C)NC(C)=C(C(=O)OC)C1c1c(-c2cc(OC)ccc2OC)nc2sccn12	–	–	–	82.9%	96.7%	51.9%	99%	83.9%	77.6%	–	–
COC(=O)C1=C(C)NC(C)=C(C(=O)OC)C1c1c(-c2c(OC)ccc(OC)c2[N+](=O)[O-])nc2sc(Cl)cn12	–	–	–	< 5%	< 5%	13.1%	36.8%	–	–	–	–

More lines, main results first:

pEC50 (Right cardiac atrium [7])	pEC50 (Left cardiac atrium [13])	Activity (Right cardiac atrium [14])	Structure (SMILES)	Activity [1]	Activity [2]	Activity [3]	Activity [4]	Activity [5]	Activity [6]	inhibition at 100 µM (Aorta [10])	also measured
7.64	–	–	CCOC(=O)C1=C(C)NC(C)=C(C(=O)OCC)C1c1c(-c2ccc(F)cc2)nc2sc(C)cn12	9.1%	13.2%	28.9%	43.1%	–	–	12%	Activity (Left cardiac atrium [8]): 37%; Activity (Right cardiac atrium [9]): 86%
5.62	7.60	92%	C=CCOC(=O)C1=C(C)NC(C)=C(C(=O)OCC=C)C1c1c(-c2cc(OC)c([N+](=O)[O-])cc2OC)nc2sccn12	< 5%	< 5%	40.6%	52.3%	51.2%	82%	15%	Ratio EC50 [11]: 95; Activity (Left cardiac atrium [12]): 96%
5.07	6.72	50%	CCOC(=O)C1=C(C)NC(C)=C(C(=O)OCC)C1c1c(-c2ccc(Cl)c([N+](=O)[O-])c2)nc2sc(C)cn12	< 5%	< 5%	< 5%	< 5%	< 5%	< 5%	24%	Ratio EC50 [11]: 25 to 56; Activity (Left cardiac atrium [12]): 64%
5.76	5.46	–	CCOC(=O)C1=C(C)NC(C)=C(C(=O)OCC)C1c1c(-c2ccc(Cl)cc2)nc2sc(Cl)cn12	< 5%	< 5%	25.1%	47.1%	–	–	45%	Activity (Left cardiac atrium [15]): 73%; Activity (Right cardiac atrium [9]): 94%
6.19	7.60	80%	CCOC(=O)C1=C(C)NC(C)=C(C(=O)OCC)C1c1c(-c2cc(OC)cc(OC)c2)nc2sc(Br)cn12	< 5%	29.6%	17.4%	42.4%	14.5%	< 5%	–	Ratio EC50 [11]: < 10; Activity (Left cardiac atrium [8]): 93%; inhibition at 50 µM (Aorta [16]): 7%
5.76	7.31	83%	CCOC(=O)C1=C(C)NC(C)=C(C(=O)OCC)C1c1c(-c2ccc(F)cc2)nc2sc(Cl)cn12	32.6%	33.7%	44.9%	47.5%	61.9%	< 5%	3%	Ratio EC50 [11]: 25 to 56; Activity (Left cardiac atrium [8]): 62%
6.51	–	90%	CCOC(=O)C1=C(C)NC(C)=C(C(=O)OCC)C1c1c(-c2ccc(OC)c(OC)c2)nc2sc(Br)cn12	9%	55.1%	18.2%	33.4%	57.8%	89.1%	–	Activity (Left cardiac atrium [12]): 39%; inhibition at 50 µM (Aorta [16]): 5%
–	–	25%	CCOC(=O)C1=C(C)NC(C)=C(C(=O)OCC)C1c1c(-c2ccc(F)cc2)nc2sc(Br)cn12	< 5%	< 5%	< 5%	< 5%	–	–	–	Activity (Left cardiac atrium [17]): 37%; inhibition at 50 µM (Aorta [16]): 7%
–	–	35%	CCOC(=O)C1=C(C)NC(C)=C(C(=O)OCC)C1c1c(-c2c(F)cccc2F)nc2sccn12	< 5%	< 5%	19.5%	27.7%	–	–	28%	Activity (Left cardiac atrium [8]): 33%
6.01	5.29	86%	CCOC(=O)C1=C(C)NC(C)=C(C(=O)OCC)C1c1c(-c2ccccc2F)nc2sccn12	< 5%	36.8%	53.2%	62.2%	–	–	–	Activity (Left cardiac atrium [17]): 55%; inhibition at 50 µM (Aorta [16]): 17%
5.32	6.60	78%	CCOC(=O)C1=C(C)NC(C)=C(C(=O)OCC)C1c1c(-c2cc(OC)ccc2OC)nc2sc(C)cn12	< 5%	< 5%	< 5%	< 5%	–	–	43%	Ratio EC50 [11]: 20; Activity (Left cardiac atrium [18]): 89%
–	7.48	40%	CCOC(=O)C1=C(C)NC(C)=C(C(=O)OCC)C1c1c(-c2cc([N+](=O)[O-])c(Cl)cc2Cl)nc2sc(CC)cn12	21.2%	26.7%	14.7%	41.6%	18%	< 5%	15%	Activity (Left cardiac atrium [19]): 67%; Activity (Right cardiac atrium [20]): 58%; pEC50 [21]: 5.83
